Laboratory results as given in ChEMBL document CHEMBL1765045, “Fine-tuning the selectivity of aldosterone synthase inhibitors: structure-activity and structure-selectivity insights from studies of heteroaryl substituted 1,2,5,6-tetrahydropyrrolo[3,2,1-ij]quinolin-4-one derivatives” (J Med Chem, 2011).

Tests used:
[1] = target: T1, Cytochrome P450 11B2, mitochondrial (Homo sapiens, UniProt P19099); assay: Inhibition of human CYP11B2 expressed in hamster V79 MZh cells assessed as conversion of [4-14C]-11-deoxycorticosterone substrate by HPTLC assay; type: cell-based
T1 sequence (P19099 whole entry): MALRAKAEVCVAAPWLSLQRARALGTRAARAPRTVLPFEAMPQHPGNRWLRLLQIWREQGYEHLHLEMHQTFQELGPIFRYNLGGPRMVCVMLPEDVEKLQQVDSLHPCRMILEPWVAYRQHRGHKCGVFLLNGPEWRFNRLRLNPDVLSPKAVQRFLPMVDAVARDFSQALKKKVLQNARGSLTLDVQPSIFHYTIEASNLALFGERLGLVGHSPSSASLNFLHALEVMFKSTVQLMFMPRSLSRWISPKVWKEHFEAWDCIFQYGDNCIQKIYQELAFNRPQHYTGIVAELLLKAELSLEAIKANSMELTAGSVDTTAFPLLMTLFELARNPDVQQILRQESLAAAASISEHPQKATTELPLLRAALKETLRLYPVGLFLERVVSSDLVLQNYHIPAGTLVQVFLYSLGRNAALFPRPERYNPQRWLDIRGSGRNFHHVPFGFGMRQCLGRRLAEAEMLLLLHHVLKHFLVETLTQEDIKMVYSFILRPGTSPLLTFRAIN
Summary of the method: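 Hamster V79 MZh fibroblasts expressing human CYP11B2 incubated with [4-14C]-11-deoxycorticosterone (100 nM) and inhibitor at ≥3 concentrations; reaction stopped with ethyl acetate, steroids extracted after shaking and centrifugation (10000g, 2 min). Substrate conversion read by HPTLC with phosphoimaging.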

[2] = target: T1, Cytochrome P450 11B2, mitochondrial; assay: Inhibition of human CYP11B2 expressed in hamster V79 MZh cells assessed as conversion of [4-14C]-11-deoxycorticosterone substrate at 500 nM by HPTLC assay; type: cell-based; conditions: V79MZh
Summary of the method: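 V79 MZh cells expressing human CYP11B2 given [4-14C]-11-deoxycorticosterone, 100 nM, with inhibitor at a single 500 nM concentration. Ethyl acetate extraction, then HPTLC/phosphoimager readout of conversion. Percent inhibition is the mean of at least three experiments.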

[3] = target: CYP3A4 (Homo sapiens, UniProt P08684); assay: Inhibition of human CYP3A4 expressed in baculovirus-infected insect microsomes at 10 uM; type: ADME, Microsome
Summary of the method: (§1)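 Recombinant human CYP1A2, 2B6, 2C9, 2C19, 2D6 or 3A4 in baculovirus-infected insect microsomes (Supersomes), run per manufacturer's protocol. Inhibitor at 1 and 10 μM; percent inhibition is the mean of two experiments.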

[4] = target: CYP2D6 (Homo sapiens, UniProt P10635); assay: Inhibition of human CYP2D6 expressed in baculovirus-infected insect microsomes at 10 uM; type: ADME, Microsome; summary of the method: as §1
[5] = target: T2, CYP2C19 (Homo sapiens, UniProt P33261); assay: Inhibition of human CYP2C19 expressed in baculovirus-infected insect microsomes at 10 uM; type: ADME, Microsome; summary of the method: as §1
[6] = target: T3, CYP2C9 (Homo sapiens, UniProt P11712); assay: Inhibition of human CYP2C9 expressed in baculovirus-infected insect microsomes at 10 uM; type: ADME, Microsome; summary of the method: as §1
[7] = target: T3, CYP2C9; assay: Inhibition of human CYP2C9 expressed in baculovirus-infected insect microsomes at 1 uM; type: ADME, Microsome; summary of the method: as §1
[8] = target: T4, CYP2B6 (Homo sapiens, UniProt P20813); assay: Inhibition of human CYP2B6 expressed in baculovirus-infected insect microsomes at 1 uM; type: ADME, Microsome; summary of the method: as §1
T4 sequence (P20813 whole entry): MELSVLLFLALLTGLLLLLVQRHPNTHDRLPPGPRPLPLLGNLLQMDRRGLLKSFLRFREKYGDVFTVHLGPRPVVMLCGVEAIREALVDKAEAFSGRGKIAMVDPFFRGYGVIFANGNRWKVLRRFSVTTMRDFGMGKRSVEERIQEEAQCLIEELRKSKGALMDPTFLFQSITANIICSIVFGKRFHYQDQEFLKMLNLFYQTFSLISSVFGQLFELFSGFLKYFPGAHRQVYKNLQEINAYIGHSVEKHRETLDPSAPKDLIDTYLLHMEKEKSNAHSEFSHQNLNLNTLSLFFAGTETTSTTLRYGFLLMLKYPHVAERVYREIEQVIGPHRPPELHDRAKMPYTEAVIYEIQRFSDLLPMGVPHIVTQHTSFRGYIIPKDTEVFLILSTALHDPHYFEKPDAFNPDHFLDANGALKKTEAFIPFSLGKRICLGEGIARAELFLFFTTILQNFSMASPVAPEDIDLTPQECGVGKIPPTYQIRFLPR

[9] = target: T5, CYP1A2 (Homo sapiens, UniProt P05177); assay: Inhibition of human CYP1A2 expressed in baculovirus-infected insect microsomes at 10 uM; type: ADME, Microsome; summary of the method: as §1
T5 sequence (P05177 whole entry): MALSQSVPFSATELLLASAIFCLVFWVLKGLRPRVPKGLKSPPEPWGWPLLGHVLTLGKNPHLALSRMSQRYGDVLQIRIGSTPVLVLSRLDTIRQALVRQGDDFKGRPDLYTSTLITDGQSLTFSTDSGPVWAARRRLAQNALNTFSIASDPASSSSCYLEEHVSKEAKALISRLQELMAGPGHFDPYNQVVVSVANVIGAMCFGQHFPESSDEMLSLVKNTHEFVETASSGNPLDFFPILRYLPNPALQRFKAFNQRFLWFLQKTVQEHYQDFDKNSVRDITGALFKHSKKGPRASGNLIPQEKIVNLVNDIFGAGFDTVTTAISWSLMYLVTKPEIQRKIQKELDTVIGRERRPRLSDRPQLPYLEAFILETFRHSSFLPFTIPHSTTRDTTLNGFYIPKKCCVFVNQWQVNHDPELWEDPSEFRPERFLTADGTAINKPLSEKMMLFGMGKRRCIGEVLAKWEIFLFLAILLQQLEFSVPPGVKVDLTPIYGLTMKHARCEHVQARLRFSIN

[10] = target: T6, CYP17 (Homo sapiens, UniProt P05093); assay: Inhibition of human CYP17 expressed in Escherichia coli using progesterone substrate at 2 uM; conditions: recombinant human CYP17 expressed in Escherichia coli, probe progesterone
T6 sequence (P05093 whole entry): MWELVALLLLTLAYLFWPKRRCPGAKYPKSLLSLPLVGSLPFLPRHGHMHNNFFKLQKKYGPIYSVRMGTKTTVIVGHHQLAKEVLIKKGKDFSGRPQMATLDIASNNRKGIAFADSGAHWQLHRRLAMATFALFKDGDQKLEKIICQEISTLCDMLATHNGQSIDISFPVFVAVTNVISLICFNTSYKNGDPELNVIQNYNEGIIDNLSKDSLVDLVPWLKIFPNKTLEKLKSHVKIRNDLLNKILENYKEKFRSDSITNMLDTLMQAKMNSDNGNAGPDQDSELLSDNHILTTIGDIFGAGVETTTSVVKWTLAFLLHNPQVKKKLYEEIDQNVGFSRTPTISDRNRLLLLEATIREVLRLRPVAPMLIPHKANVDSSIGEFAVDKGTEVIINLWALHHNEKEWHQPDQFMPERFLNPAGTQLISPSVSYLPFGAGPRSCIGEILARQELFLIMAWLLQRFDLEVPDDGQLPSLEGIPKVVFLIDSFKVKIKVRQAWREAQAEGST
Summary of the method: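 50000g sediment of E. coli homogenate recombinantly expressing human CYP17. Progesterone substrate at 25 μM, inhibitor tested at 2 μM.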

[11] = target: T2, CYP2C19; assay: Inhibition of human CYP2C19 expressed in baculovirus-infected insect microsomes at 1 uM; type: ADME, Microsome; summary of the method: as §1

CYP3A4, sequence (P08684 whole entry): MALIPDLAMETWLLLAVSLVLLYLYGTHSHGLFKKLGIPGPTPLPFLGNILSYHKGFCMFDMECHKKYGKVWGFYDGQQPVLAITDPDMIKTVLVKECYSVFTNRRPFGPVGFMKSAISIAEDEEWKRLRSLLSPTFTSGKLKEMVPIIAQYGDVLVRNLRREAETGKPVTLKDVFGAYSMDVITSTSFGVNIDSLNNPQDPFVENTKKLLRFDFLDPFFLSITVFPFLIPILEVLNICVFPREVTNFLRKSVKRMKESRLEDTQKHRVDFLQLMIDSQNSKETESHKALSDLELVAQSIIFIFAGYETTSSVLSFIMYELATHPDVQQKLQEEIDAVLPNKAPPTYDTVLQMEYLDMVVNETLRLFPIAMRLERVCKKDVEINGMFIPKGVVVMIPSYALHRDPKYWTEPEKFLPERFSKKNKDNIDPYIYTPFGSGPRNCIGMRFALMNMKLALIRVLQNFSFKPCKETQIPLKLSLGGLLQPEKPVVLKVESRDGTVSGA
T3 sequence (P11712 whole entry): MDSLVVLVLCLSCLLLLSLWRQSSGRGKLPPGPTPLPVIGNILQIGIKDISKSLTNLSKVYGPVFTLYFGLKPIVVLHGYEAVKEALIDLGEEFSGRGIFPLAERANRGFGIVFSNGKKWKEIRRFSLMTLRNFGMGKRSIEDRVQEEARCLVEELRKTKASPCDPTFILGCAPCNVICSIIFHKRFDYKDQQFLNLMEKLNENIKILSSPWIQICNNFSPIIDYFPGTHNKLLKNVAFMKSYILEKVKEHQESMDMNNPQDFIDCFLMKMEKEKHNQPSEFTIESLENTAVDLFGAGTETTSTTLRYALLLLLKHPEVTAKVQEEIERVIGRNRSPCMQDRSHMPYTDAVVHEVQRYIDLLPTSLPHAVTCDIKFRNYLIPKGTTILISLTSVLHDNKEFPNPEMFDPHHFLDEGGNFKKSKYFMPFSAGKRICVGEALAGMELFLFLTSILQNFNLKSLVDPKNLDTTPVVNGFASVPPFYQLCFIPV
CYP2D6, sequence (P10635 whole entry): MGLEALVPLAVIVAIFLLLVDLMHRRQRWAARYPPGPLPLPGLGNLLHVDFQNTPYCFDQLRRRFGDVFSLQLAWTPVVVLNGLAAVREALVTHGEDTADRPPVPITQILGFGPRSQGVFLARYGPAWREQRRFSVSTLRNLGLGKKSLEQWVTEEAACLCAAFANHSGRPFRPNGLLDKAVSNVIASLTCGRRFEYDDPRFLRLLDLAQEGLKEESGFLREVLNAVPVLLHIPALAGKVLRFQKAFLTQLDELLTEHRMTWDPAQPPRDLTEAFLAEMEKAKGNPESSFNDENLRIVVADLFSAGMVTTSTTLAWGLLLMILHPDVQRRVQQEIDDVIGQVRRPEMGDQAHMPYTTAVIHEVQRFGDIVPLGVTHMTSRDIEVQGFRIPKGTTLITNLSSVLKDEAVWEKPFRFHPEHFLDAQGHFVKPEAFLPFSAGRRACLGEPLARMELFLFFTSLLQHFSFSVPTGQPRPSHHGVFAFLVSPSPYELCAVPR
T2 sequence (P33261 whole entry): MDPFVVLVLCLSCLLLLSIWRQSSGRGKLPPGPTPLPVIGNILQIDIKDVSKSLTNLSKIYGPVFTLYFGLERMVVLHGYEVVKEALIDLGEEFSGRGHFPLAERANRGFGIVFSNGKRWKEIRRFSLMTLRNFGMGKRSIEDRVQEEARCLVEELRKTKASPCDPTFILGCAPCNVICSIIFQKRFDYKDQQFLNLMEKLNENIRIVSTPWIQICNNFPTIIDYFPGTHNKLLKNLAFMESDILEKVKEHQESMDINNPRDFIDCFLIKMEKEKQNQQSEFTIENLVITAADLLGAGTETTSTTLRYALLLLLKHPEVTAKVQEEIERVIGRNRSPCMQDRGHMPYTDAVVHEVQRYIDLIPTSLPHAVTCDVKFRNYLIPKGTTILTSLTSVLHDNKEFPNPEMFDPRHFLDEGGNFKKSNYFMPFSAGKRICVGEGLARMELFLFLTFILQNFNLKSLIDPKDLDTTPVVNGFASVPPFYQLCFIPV

O=C1CCc2cc(-c3cncc(-c4cccc(F)c4)c3)cc3c2N1CC3
IC50 [1]: 1.4 nM
inhibition at 0.5 µM [2]: 97%
inhibition at 10 µM [3]: 43%
inhibition at 10 µM [4]: 9%
inhibition at 10 µM [5]: 21%
inhibition at 10 µM [6]: 79%
inhibition at 1 µM [7]: 39%
inhibition at 1 µM [8]: < 5%
inhibition at 10 µM [9]: 38%
inhibition at 2 µM [10]: 7%

O=C1CCc2cc(-c3cccnc3)cc3c2N1CCC3
IC50 [1]: 2.4 nM
inhibition at 0.5 µM [2]: 95%
inhibition at 10 µM [3]: 21%
inhibition at 10 µM [5]: 44%
inhibition at 1 µM [11]: 8%
inhibition at 10 µM [6]: 40%
inhibition at 1 µM [7]: 19%
inhibition at 1 µM [8]: 27%
inhibition at 10 µM [9]: 83%
inhibition at 2 µM [10]: 6%

COc1cncc(-c2cc3c4c(c2)CCN4C(=O)CC3)c1
IC50 [1]: 0.6 nM
inhibition at 0.5 µM [2]: 98%
inhibition at 10 µM [3]: 19%
inhibition at 10 µM [4]: 13%
inhibition at 10 µM [5]: 30%
inhibition at 1 µM [11]: 7%
inhibition at 10 µM [6]: 42%
inhibition at 1 µM [7]: 23%
inhibition at 1 µM [8]: < 5%
inhibition at 10 µM [9]: 72%
inhibition at 2 µM [10]: < 5%

O=C1CCc2cc(-c3cccnc3)cc3c2N1CC3
IC50 [1]: 1.1 nM
inhibition at 0.5 µM [2]: 90%
inhibition at 10 µM [3]: < 5%
inhibition at 10 µM [4]: < 5%
inhibition at 10 µM [5]: < 5%
inhibition at 1 µM [11]: < 5%
inhibition at 10 µM [6]: 41%
inhibition at 1 µM [7]: 6%
inhibition at 1 µM [8]: < 5%
inhibition at 10 µM [9]: 43%
inhibition at 2 µM [10]: 6%
